Sampled rows, rich in hits. Any-hit rate of the full collection: about 5.7%.
Calb FLC – C. albicans growth inhibition with fluconazole, primary screen, CaCi-2 strain, Alamar Blue fluorescence; 300,000 compounds, 0.57% hits; C. albicans CaCi-2 (fluconazole-resistant clinical isolate) + fluconazole, 48 h; AID 1979, 2009; growth inhibition, % (no concentration beside the values);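 active = growth inhibition above about 58% in most replicates, limit read from the data, passing the limit was not always enough; inconclusive = exactly half the replicates above a set limit; inactive = most replicates below a set limit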;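 note: all wells also contain fluconazole at 8 µg/ml as a sub-toxic cotreatment; 0% = median of DMSO wells and 100% = median of geldanamycin control wells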
T cruzi repl – inhibitors of intracellular T. cruzi growth, primary screen, luminescence, NIH3T3 host cells; T. cruzi beta-gal in NIH3T3, 90 h; inhibition, % (test concentration not listed); 300,000 compounds, 1.4% hits; AID 1885, 2009;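 active = mean inhibition across valid replicates above about 55%, limit read from the data; inconclusive = mean below that limit but half or more replicates reach it; inactive = mean below it, under half of replicates reach it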;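 note: signal also drops with host cell toxicity which is not excluded here; 0% = plate median of DMSO wells and 100% = zero luminescence signal; higher percent means less beta-gal luminescence so fewer parasites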
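Incubation – ≥90 h infection period, 3 h prior cell attachment · System – NIH/3T3 fibroblasts plus reporter T. cruzi · Doses – compound pinned at 50 nL/well, DMSO · Read-out basis – percent inhibition of parasite-derived β-gal signal · Signal – luminescent β-galactosidase signal after 60 min lysis · Also added – 5000 T. cruzi trypomastigotes/well · Medium – Low-serum DMEM with 2% FBS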
Mdm2 MdmX PPI – inhibitors of human Mdm2-MdmX association, primary screen, cell-based, luminescence, split luciferase, SaOS-2, uHTS | Protein Mdm4 (Homo sapiens) + E3 ubiquitin-protein ligase Mdm2 (Homo sapiens), … | SaOS-2 split-luciferase Mdm2/MdmX complementation | inhibition, % at 8 µM | 330,000 compounds, 3% hits | AID 485346, 2010;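 active = inhibition of at least 50% at 8 µM in the primary screen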
SKKanGAS inh – S. pyogenes SKKanGAS growth inhibitors in kanamycin, primary screen, streptokinase expression inhibitor project, SKKanGAS strain, BacTiter-Glo luminescence. 6 h. inhibition, % at 7.5 µM. 300,000 compounds, 1.3% hits. AID 1662, 2009;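 active = mean replicate score, as percent of positive control median, at least 50; inconclusive = mean below 50 but one replicate at or above 50; inactive = mean and every replicate below 50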;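 note: strain carries kanamycin resistance gene driven by streptokinase promoter and grows in 40 µg/ml kanamycin; loss of luminescence reflects streptokinase promoter inhibition or plain growth inhibition; 0% = median of DMSO wells and 100% = positive control at its reference dose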
Beta cell apopt – inhibitors of cytokine-induced beta cell apoptosis, primary screen, luminescence; INS-1E cytokine-induced death, ATP luminescence, 48 h; percent of positive-control rescue, neutral wells zero; protection from apoptosis, % (no concentration beside the values); AID 435005, 2010; 300,000 compounds, 0.8% hits;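 active = Every replicate reaches about 75%, or at least half do and their mean reaches it too, limit read from the data; inconclusive = At least half of replicates reach the limit but their mean does not; inactive = Under half of replicates reach the limit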;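 note: 0% = cytokine-treated negative control wells and 100% = positive control rescue; higher means more ATP so stronger rescue from cytokine killing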
CSC inhib – cancer stem cell viability inhibitors, primary screen, luminescence | 300,000 compounds, 1.1% hits | AID 2717, 2010 | cancer stem cell-like cells viability | inhibition, % at 7.5 µM; in the data active = inhibition above about 75%; inconclusive = no clear call, values can overlap the other calls; tested in HMLE shEcad cells
Mdm2-MdmX conf – Mdm2-MdmX complex disruptors, retested hits, confirmation, luminescence, single concentration | shares compounds with Mdm2 MdmX PPI | Mdm2-MdmX binding, luminescent assay | inhibition, % at 8 µM | 10,000 compounds, 55% hits; in the data active = inhibition above about 40%
FLuc counter – full-length luciferase signal inhibition, confirmation, counter-screen for Mdm2/MdmX interaction inhibitor project, cell-based, single concentration, SaOS-2. shares compounds with Mdm2 MdmX PPI. SaOS-2 full-length luciferase counterscreen, luminescence. AID 504607, 2011. 6,200 compounds, 77% hits. inhibition, % at 8 µM;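 active = mean inhibition at 8 µM reaching about 37%, which flags the compound as non-specific, limit read from the data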;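 note: p53-null SaOS-2 cells with luciferase driven by a doxycycline-inducible promoter; compound on cells about two nights before reading with doxycycline added after day one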
* hit, by the source's call; ? = inconclusive; nt = not tested or not shown.

SMILES | Calb FLC | T cruzi repl | Mdm2 MdmX PPI | SKKanGAS inh | Beta cell apopt | CSC inhib | Mdm2-MdmX conf | FLuc counter
N#C/C(N=Nc1ccccc1O)=N\Nc1ccccc1O | 0 | 29 | 82* | 36 | 115* | 9 | 94* | 18
CC(C)c1ccc(N(CC(=O)NCc2ccco2)C(=O)CCC(=O)Nc2nccs2)cc1 | 17 | 10 | 30 | -4 | 0 | 1 | nt | nt
Cc1cccc(NC(=O)CNC(=O)CSc2ncccn2)c1C | nt | nt | 4 | nt | 3 | 2 | nt | nt
COc1cc2c(cc1OC)C(C1C(=O)CCCC1=O)N(C(=O)CCl)CC2 (configuration not stated) | -18 | -23 | 10 | -6 | -1 | -6 | nt | nt
O=C(CCl)Nc1cccc(S(=O)(=O)NC2=NCCC2)c1 | -1 | -5 | 54* | 0 | -1 | -2 | 44* | 68*
O=C(c1cc(COc2cccc(C(F)(F)F)c2)on1)N1C[C@H]2CC[C@H]1C2 | -8 | 3 | -21 | -5 | -1 | 2 | nt | nt
Cc1nc(Sc2nnnn2C)c2c3c(sc2n1)CCC3 | nt | nt | 97* | nt | 61 | 65 | 93* | 63*
CCCCN(CC)S(=O)(=O)c1ccc(C(=O)N(CCCN(C)C)c2nc3cc(C)cc(C)c3s2)cc1 | -6 | 67* | 71* | -2 | 43 | 99* | 10 | nt
COc1ccc(C(NC(=O)C2CCCCC2)c2c(O)ccc3ccccc23)cc1 (configuration not stated) | -10 | 31 | 53* | 1 | 4 | 17 | 13 | nt
CCCCc1nnc(NC(=O)CCS(=O)(=O)c2ccc(C)cc2)s1 | nt | nt | 57* | nt | -27 | 18 | -5 | nt
CCOC(=O)c1sc2nc(C)nc(SC(C)C(=O)N(C)c3ccccc3)c2c1C (configuration not stated) | nt | nt | -5 | nt | 1 | 9 | nt | nt
Cc1ccc(C(=O)c2cc([N+](=O)[O-])ccc2N2CCN(C)CC2)cc1 | -17 | 2 | 50* | 3 | 14 | 61 | 60* | 55*
CC(=O)NC(=O)c1ccc(-c2ccc(Cl)cc2)o1 | 11 | -4 | 0 | 4 | -1 | 7 | nt | nt
COc1cccc(-n2c(SCC(=O)N3CCOCC3)nnc2-c2c[nH]c3ccccc23)c1 | 5 | 0 | 1 | -1 | 8 | -2 | nt | nt
CCOc1nc2cnccc2n(CC(=O)Nc2c(C)cccc2CC)c1=O | -19 | -15 | 5 | 16 | -5 | -2 | nt | nt
COc1ccc(-c2cc(C(=O)Nc3ccccc3O)c3ccccc3n2)cc1OC | 29 | -23 | 52* | 17 | 17 | 31 | 52* | 107*
COc1ccccc1NCC(=O)NC(=O)NC1CCCCC1 | nt | nt | -6 | nt | -2 | -11 | nt | nt
Cn1nnnc1Sc1ncnc2scc(-c3ccc(Br)cc3)c12 | nt | nt | 99* | nt | 2 | nt | 100* | 53*
Cn1nnnc1Sc1ncnc2scc(Br)c12 | nt | nt | 99* | nt | -5 | ? | 32 | nt
COc1cc(NC(=O)CN2CCN(CC(=O)Nc3ccccc3OC)CC2)cc(OC)c1 | 2 | 5 | 18 | 1 | 5 | -11 | nt | nt
COc1cccc(-c2nnc3sc(-c4ccc(C)cc4)nn23)c1 | 28 | -60 | 56* | -8 | 6 | 15 | 60* | 47*
Cc1ccc(C)c(CSc2nc3[nH]ncc3c(=O)[nH]2)c1 | 13 | -40 | 56* | 2 | -4 | 61 | 68* | 48*
COC(=O)c1cnc(Oc2ccc(NC(=O)NC(=O)c3c(OC)cccc3OC)cc2)cc1C(F)(F)F | -7 | 29 | 76* | 19 | 33 | 41 | 58* | 80*
O=C(/C=C/c1cccc([N+](=O)[O-])c1)N1CCN(c2ccccn2)CC1 | -5 | 22 | -13 | -6 | 1 | -15 | nt | nt
CCCN1C(=O)/C(=C/c2c(N3CCNC(=O)C3CC(=O)OCC)nc3c(C)cccn3c2=O)SC1=S (configuration not stated) | -10 | 22 | 74* | 24 | 6 | 50 | 68* | 74*
SMILES | Calb FLC | T cruzi repl | Mdm2 MdmX PPI | SKKanGAS inh | Beta cell apopt | CSC inhib | Mdm2-MdmX conf | FLuc counter
COc1ccc(-c2nc(NC(=O)c3n[nH]c(=O)c4ccccc34)sc2C)cc1 | -6 | 7 | 69* | 9 | 20 | 23 | 36 | nt
COc1cccc(NC(=S)N2CCC(c3ccc(C)cc3)C2)c1 (configuration not stated) | -17 | 24 | -9 | -4 | 16 | -9 | nt | nt
C/C(=N\NC(=O)c1c(Br)cnn1C)c1ccc(NC(=O)c2ccc(F)cc2)cc1 | ? | -8 | 67* | -18 | 0 | 4 | -38 | nt
CCN(CC)CCN(C(=O)c1cc2c(ccc3ccccc32)oc1=O)c1nc2cc3c(cc2s1)OCCO3 | 1 | 21 | 100* | 2 | 102* | 91* | 33 | nt
CC(=O)c1cccc(NC(=O)Nc2cccnc2)c1 | -11 | -1 | 54* | 5 | -3 | 6 | 50* | 28
CCc1ccc(NS(=O)(=O)c2ccc3oc(=O)ccc3c2)cc1 | -14 | 8 | -27 | 2 | nt | -6 | nt | nt
COc1ccc(OC)c2sc(N(CCCN(C)C)C(=O)c3ccc(S(=O)(=O)N4CCc5ccccc5C4)cc3)nc12 | 12 | 60* | 99* | 4 | 100* | 101* | 100* | 1
Cc1ncc(CN2CCCC(C(=O)Nc3ccc(-c4cccc(F)c4)cc3)C2)cn1 (configuration not stated) | -1 | 19 | 3 | -2 | -1 | 25 | nt | nt
COc1ccc(N2CCN(C(=O)CNC(=O)Cn3cnc4sc(C)c(C)c4c3=O)CC2)cc1 | -8 | 17 | 16 | 0 | -5 | -17 | nt | nt
COc1cc(OC)c(NC2=CC(=O)C(=O)c3ccccc32)cc1Cl | 5 | 20 | 70* | 42 | 120* | 102* | 66* | 46*

Source: PubChem BioAssay (several laboratories)
